Experimental data of several laboratories.
Lines come from different studies, so protocols differ.
PIK3CB: Phosphatidylinositol 4,5-bisphosphate 3-kinase catalytic subunit beta isoform (PIK3CB, Homo sapiens, UniProt P42338)

SMILES | target | read-out | mode | method | tested at | quantity | value
CN1CCN(C(=O)c2ccc(NC(=O)Nc3ccc(N(C)c4ccnc(Nc5ccc(CS(C)(=O)=O)cc5)n4)cc3)cc2)CC1 | PIK3CB | binding | – | – | 1 µM | remaining binding | 100%
C1=C/COCc2cc(ccc2OCCN2CCCC2)Nc2nccc(n2)-c2cccc(c2)COC/1 | PIK3CB | binding | – | – | 0.1 µM | remaining binding | 98%
CC(C)S(=O)(=O)c1ccc2nccc(Nc3ccc4sc(C5CCCC5)nc4c3)c2c1 | Phosphatidylinositol 4,5-bisphosphate 3-kinase catalytic subunit beta isoform, with p85 (PIK3CB, Homo sapiens, UniProt P42338) | enzyme activity | inhibitor | – | 1 µM | activity vs control | 97%
CCCCC(=O)Nc1ccc(-c2ccc3ncn(CCC)c(=O)c3c2)cn1 | PIK3CB | binding | – | competition with immobilised ligand | 0.5 µM | remaining binding | 100%
CC#CC(=O)N1CCC[C@H]1c1nc(-c2ccc(C(=O)Nc3ccccn3)cc2)c2c(N)nccn12 | PIK3CB | enzyme activity | inhibitor | – | 1 µM | inhibition | 0%
Cc1nc(NC(=O)N2CCC[C@H]2C(N)=O)sc1-c1ccnc(C(C)(C)C(F)(F)F)c1 | PIK3CB | enzyme activity | inhibitor | ADP detection | 10 µM | inhibition | 82.9%
Cc1ccc(NC(=O)c2ccnc(C(F)(F)F)c2)cc1-c1cc(OCCO)nc(N2CCOCC2)c1 | PIK3CB | binding | – | – | 1 µM | remaining binding | 100%
C=CC(=O)N1CCC[C@@H](n2nc(-c3ccc(Oc4ccccc4)cc3)c3c(N)ncnc32)C1 | PIK3CB | enzyme activity | inhibitor | – | 1 µM | inhibition | 2%
